Assay results published in ChEMBL document CHEMBL1926569, “Novel (E)-1-(4-methyl-2-(alkylamino)thiazol-5-yl)-3-arylprop-2-en-1-ones as potent antimicrobial agents” (2011).
Values after ≈ are worked out from the molar mass of the structure shown.

Legend:
[1] = system: Staphylococcus aureus; test: Antibacterial activity against Staphylococcus aureus ATCC 6538 incubated for 24 hrs followed by serial sub-cultivation for 24 hrs by microdilution method; type: functional; conditions: ATCC 6538, 24 h
Procedure, shortened: (§1)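 MBC: after the 24 h LB broth microdilution (1.0 × 10⁴ CFU per well, 160 rpm), wells were serially sub-cultured into fresh broth plates and incubated a further 24 h. MBC is the lowest concentration with no visible growth, taken as 99.5% killing of the original inoculum. Duplicate, repeated three times.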

[2] = system: Candida albicans; test: Ratio of bifonazole to compound for Candida albicans isolated from human; type: functional
[3] = system: Candida albicans; test: Antifungal activity against Candida albicans isolated from human after 72 hrs by serial dilution technique; type: functional
Procedure, shortened: (§2)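 Modified microdilution in 96-well plates. Fungi were kept on malt agar at 4 °C. Spores were washed off in sterile 0.85% saline with 0.1% Tween 80. Compounds were dissolved at 1 mg/ml in 5% DMSO with 0.1% Tween 80 and added to malt broth with inoculum. Plates were shaken at 160 rpm for 72 h at 28 °C. Duplicate, repeated three times.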

[4] = system: Aspergillus niger; test: Ratio of bifonazole to compound for Aspergillus niger ATCC 6275; type: functional
[5] = system: Enterococcus faecalis; test: Antibacterial activity against Enterococcus faecalis isolated from human after 24 hrs by microdilution method; type: functional
Procedure, shortened: (§3)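 Broth microdilution in 96-well plates. Bacterial suspensions were adjusted in sterile saline to 1.0 × 10⁵ CFU/ml, prepared daily and kept at 4 °C. Compound was added to LB broth with 1.0 × 10⁴ CFU per well and shaken at 160 rpm for 24 h at […] (so in the source). MIC is the lowest concentration with no visible growth under a binocular microscope. OD655 was also read. Duplicate, repeated three times.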

[6] = system: Talaromyces funiculosus; test: Ratio of bifonazole to compound for Penicillium funiculosum ATCC 36839; type: functional
[7] = system: Talaromyces funiculosus; test: Antifungal activity against Penicillium funiculosum ATCC 36839 after 72 hrs by serial dilution technique; type: functional; conditions: ATCC 36839, 72 h; procedure, shortened: as §2
[8] = system: Micrococcus flavus; test: Antibacterial activity against Micrococcus flavus ATCC 10240 after 24 hrs by microdilution method; type: functional; conditions: ATCC 10240, 24 h; procedure, shortened: as §3
[9] = system: Pseudomonas aeruginosa; test: Antibacterial activity against Pseudomonas aeruginosa ATCC 27853 incubated for 24 hrs followed by serial sub-cultivation for 24 hrs by microdilution; type: functional; conditions: ATCC 27853, 24 h; procedure, shortened: as §1
[10] = system: Aspergillus flavus; test: Antifungal activity against Aspergillus flavus ATCC 9643 incubated for 72 hrs followed by serial sub-cultivation for 72 hrs by serial dilution technique; type: functional; conditions: ATCC 9643, 72 h
Procedure, shortened: (§4)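 MFC: material from 72 h malt broth microdilution wells was serially sub-cultured into fresh broth plates and incubated a further 72 h at 28 °C. Fungicidal concentration is taken from growth after sub-culture. Duplicate, repeated three times.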

[11] = system: Pseudomonas aeruginosa; test: Ratio of ampicillin MIC to compound MIC for Pseudomonas aeruginosa ATCC 27853; type: functional
[12] = system: Micrococcus flavus; test: Antibacterial activity against Micrococcus flavus ATCC 10240 incubated for 24 hrs followed by serial sub-cultivation for 24 hrs by microdilution; type: functional; conditions: ATCC 10240, 24 h; procedure, shortened: as §1
[13] = system: Trichoderma viride; test: Ratio of bifonazole to compound for Trichoderma viride IAM 5061; type: functional
[14] = system: Candida albicans; test: Ratio of ketoconazole to compound for Candida albicans isolated from human; type: functional
[15] = system: Penicillium ochrochloron; test: Antifungal activity against Penicillium ochrochloron ATCC 9112 after 72 hrs by serial dilution technique; type: functional; conditions: ATCC 9112, 72 h; procedure, shortened: as §2
[16] = system: Penicillium ochrochloron; test: Ratio of bifonazole to compound for Penicillium ochrochloron ATCC 9112; type: functional
[17] = system: Trichoderma viride; test: Antifungal activity against Trichoderma viride IAM 5061 after 72 hrs by serial dilution technique; type: functional; conditions: IAM 5061, 72 h; procedure, shortened: as §2
[18] = system: Trichoderma viride; test: Antifungal activity against Trichoderma viride IAM 5061 incubated for 72 hrs followed by serial sub-cultivation for 72 hrs by serial dilution technique; type: functional; conditions: IAM 5061, 72 h; procedure, shortened: as §4
[19] = system: Talaromyces funiculosus; test: Antifungal activity against Penicillium funiculosum ATCC 36839 incubated for 72 hrs followed by serial sub-cultivation for 72 hrs by serial dilution technique; type: functional; conditions: ATCC 36839, 72 h; procedure, shortened: as §4
[20] = system: Candida albicans; test: Antifungal activity against Candida albicans isolated from human incubated for 72 hrs followed by serial sub-cultivation for 72 hrs by serial dilution technique; type: functional; procedure, shortened: as §4
[21] = system: Aspergillus niger; test: Antifungal activity against Aspergillus niger ATCC 6275 incubated for 72 hrs followed by serial sub-cultivation for 72 hrs by serial dilution technique; type: functional; conditions: ATCC 6275, 72 h; procedure, shortened: as §4
[22] = system: Aspergillus niger; test: Antifungal activity against Aspergillus niger ATCC 6275 after 72 hrs by serial dilution technique; type: functional; conditions: ATCC 6275, 72 h; procedure, shortened: as §2
[23] = system: Aspergillus fumigatus; test: Antifungal activity against Aspergillus fumigatus isolated from human incubated for 72 hrs followed by serial sub-cultivation for 72 hrs by serial dilution technique; type: functional; procedure, shortened: as §4
[24] = system: Salmonella typhimurium; test: Antibacterial activity against Salmonella Typhimurium ATCC 13311 after 24 hrs by microdilution method; type: functional, Salmonella enterica subsp. enterica serovar Typhimurium; conditions: Salmonella enterica, ATCC 13311, 24 h; procedure, shortened: as §3
[25] = system: Aspergillus ochraceus; test: Ratio of ketoconazole to compound for Aspergillus ochraceus ATCC 12066; type: functional
[26] = system: Aspergillus flavus; test: Antifungal activity against Aspergillus flavus ATCC 9643 after 72 hrs by serial dilution technique; type: functional; conditions: ATCC 9643, 72 h; procedure, shortened: as §2
[27] = system: Penicillium ochrochloron; test: Ratio of ketoconazole to compound for Penicillium ochrochloron ATCC 9112; type: functional
[28] = system: Listeria monocytogenes; test: Antibacterial activity against Listeria monocytogenes NCTC 7973 incubated for 24 hrs followed by serial sub-cultivation for 24 hrs by microdilution; type: functional; conditions: NCTC 7973, 24 h; procedure, shortened: as §1
[29] = system: Aspergillus ochraceus; test: Antifungal activity against Aspergillus ochraceus ATCC 12066 after 72 hrs by serial dilution technique; type: functional; conditions: ATCC 12066, 72 h; procedure, shortened: as §2
[30] = system: Aspergillus fumigatus; test: Ratio of ketoconazole to compound for Aspergillus fumigatus isolated from human; type: functional
[31] = system: Aspergillus ochraceus; test: Antifungal activity against Aspergillus ochraceus ATCC 12066 incubated for 72 hrs followed by serial sub-cultivation for 72 hrs by serial dilution technique; type: functional; conditions: ATCC 12066, 72 h; procedure, shortened: as §4
[32] = system: Penicillium ochrochloron; test: Antifungal activity against Penicillium ochrochloron ATCC 9112 incubated for 72 hrs followed by serial sub-cultivation for 72 hrs by serial dilution technique; type: functional; conditions: ATCC 9112, 72 h; procedure, shortened: as §4
[33] = system: Bacillus cereus; test: Antibacterial activity against clinical isolate of Bacillus cereus after 24 hrs by microdilution method; type: functional; procedure, shortened: as §3
[34] = system: Aspergillus ochraceus; test: Ratio of bifonazole to compound for Aspergillus ochraceus ATCC 12066; type: functional
[35] = system: Salmonella typhimurium; test: Antibacterial activity against Salmonella Typhimurium ATCC 13311 incubated for 24 hrs followed by serial sub-cultivation for 24 hrs by microdilution; type: functional, Salmonella enterica subsp. enterica serovar Typhimurium; conditions: Salmonella enterica, ATCC 13311, 24 h; procedure, shortened: as §1
[36] = system: Enterococcus faecalis; test: Antibacterial activity against Enterococcus faecalis isolated from human incubated for 24 hrs followed by serial sub-cultivation for 24 hrs by microdilution; type: functional; procedure, shortened: as §1
[37] = system: Listeria monocytogenes; test: Antibacterial activity against Listeria monocytogenes NCTC 7973 after 24 hrs by microdilution method; type: functional; conditions: NCTC 7973, 24 h; procedure, shortened: as §3
[38] = system: Pseudomonas aeruginosa; test: Antibacterial activity against Pseudomonas aeruginosa ATCC 27853 after 24 hrs by microdilution method; type: functional; conditions: ATCC 27853, 24 h; procedure, shortened: as §3
[39] = system: Escherichia coli; test: Antibacterial activity against Escherichia coli ATCC 35210 incubated for 24 hrs followed by serial sub-cultivation for 24 hrs by microdilution; type: functional; conditions: ATCC 35210, 24 h; procedure, shortened: as §1
[40] = system: Bacillus cereus; test: Antibacterial activity against clinical isolate of Bacillus cereus incubated for 24 hrs followed by serial sub-cultivation for 24 hrs by microdilution; type: functional; procedure, shortened: as §1
[41] = system: Staphylococcus aureus; test: Antibacterial activity against Staphylococcus aureus ATCC 6538 after 24 hrs by microdilution method; type: functional; conditions: ATCC 6538, 24 h; procedure, shortened: as §3
[42] = system: Aspergillus ochraceus; test: Antifungal activity against Aspergillus ochraceus after 72 hrs by serial dilution technique
[43] = system: Escherichia coli; test: Antibacterial activity against Escherichia coli ATCC 35210 after 24 hrs by microdilution method; type: functional; conditions: ATCC 35210, 24 h; procedure, shortened: as §3

CNc1nc(C)c(C(=O)/C=C/c2ccc(F)cc2)s1
MBC [1]: 72.5 µM (≈ 20 µg/mL)
Ratio [2]: 10
MIC [3]: 72.5 µM (≈ 20 µg/mL)
Ratio [4]: 10
MIC [5]: 54.3 µM (≈ 15 µg/mL)
Ratio [6]: 10
MIC [7]: 36.2 µM (≈ 10 µg/mL)
MIC [8]: 32.6 µM (≈ 9.01 µg/mL)
MBC [9]: 111 µM (≈ 30.6 µg/mL)
MFC [10]: 90.6 µM (≈ 25 µg/mL)
Ratio [11]: 10
MBC [12]: 72.5 µM (≈ 20 µg/mL)
Ratio [13]: 10
Ratio [14]: 10
MIC [15]: 36.2 µM (≈ 10 µg/mL)
Ratio [16]: 10
MIC [17]: 72.5 µM (≈ 20 µg/mL)
MFC [18]: 90.6 µM (≈ 25 µg/mL)
MFC [19]: 72.5 µM (≈ 20 µg/mL)
MFC [20]: 90.6 µM (≈ 25 µg/mL)
MFC [21]: 72.5 µM (≈ 20 µg/mL)
MIC [22]: 36.2 µM (≈ 10 µg/mL)
MFC [23]: 72.5 µM (≈ 20 µg/mL)
MIC [24]: 54.3 µM (≈ 15 µg/mL)
Ratio [25]: 10
MIC [26]: 36.2 µM (≈ 10 µg/mL)
Ratio [27]: 10
MBC [28]: 90.6 µM (≈ 25 µg/mL)
MIC [29]: 36.2 µM (≈ 10 µg/mL)
Ratio [30]: 10
MFC [31]: 72.5 µM (≈ 20 µg/mL)
MFC [32]: 72.5 µM (≈ 20 µg/mL)
MIC [33]: 36.2 µM (≈ 10 µg/mL)
Ratio [34]: 10
MBC [35]: 72.5 µM (≈ 20 µg/mL)
MBC [36]: 72.5 µM (≈ 20 µg/mL)
MIC [37]: 90.6 µM (≈ 25 µg/mL)
MIC [38]: 72.5 µM (≈ 20 µg/mL)
MBC [39]: 72.5 µM (≈ 20 µg/mL)
MBC [40]: 54.3 µM (≈ 15 µg/mL)
MIC [41]: 72.5 µM (≈ 20 µg/mL)
MIC [42]: 36.2 µM (≈ 10 µg/mL)
MIC [43]: 54.3 µM (≈ 15 µg/mL)

CCNc1nc(C)c(C(=O)/C=C/c2ccc(F)cc2)s1
MBC [1]: 68.9 µM (≈ 20 µg/mL)
Ratio [2]: 10
MIC [3]: 34.5 µM (≈ 10 µg/mL)
Ratio [4]: 10
MIC [5]: 51.7 µM (≈ 15 µg/mL)
Ratio [6]: 10
MIC [7]: 34.5 µM (≈ 10 µg/mL)
MIC [8]: 51.7 µM (≈ 15 µg/mL)
MBC [9]: 68.9 µM (≈ 20 µg/mL)
MFC [10]: 86.2 µM (≈ 25 µg/mL)
Ratio [11]: 10
MBC [12]: 68.9 µM (≈ 20 µg/mL)
Ratio [13]: 10
Ratio [14]: 10
MIC [15]: 68.9 µM (≈ 20 µg/mL)
Ratio [16]: 10
MIC [17]: 34.5 µM (≈ 10 µg/mL)
MFC [18]: 68.9 µM (≈ 20 µg/mL)
MFC [19]: 68.9 µM (≈ 20 µg/mL)
MFC [20]: 68.9 µM (≈ 20 µg/mL)
MFC [21]: 51.7 µM (≈ 15 µg/mL)
MIC [22]: 34.5 µM (≈ 10 µg/mL)
MFC [23]: 68.9 µM (≈ 20 µg/mL)
MIC [24]: 51.7 µM (≈ 15 µg/mL)
Ratio [25]: 10
MIC [26]: 68.9 µM (≈ 20 µg/mL)
Ratio [27]: 10
MBC [28]: 103 µM (≈ 30 µg/mL)
MIC [29]: 68.9 µM (≈ 20 µg/mL)
Ratio [30]: 10
MFC [31]: 86.2 µM (≈ 25 µg/mL)
MFC [32]: 86.2 µM (≈ 25 µg/mL)
MIC [33]: 86.2 µM (≈ 25 µg/mL)
Ratio [34]: 10
MBC [35]: 51.7 µM (≈ 15 µg/mL)
MBC [36]: 68.9 µM (≈ 20 µg/mL)
MIC [37]: 86.2 µM (≈ 25 µg/mL)
MIC [38]: 68.9 µM (≈ 20 µg/mL)
MBC [39]: 68.9 µM (≈ 20 µg/mL)
MBC [40]: 86.2 µM (≈ 25 µg/mL)
MIC [41]: 68.9 µM (≈ 20 µg/mL)
MIC [42]: 51.7 µM (≈ 15 µg/mL)
MIC [43]: 51.7 µM (≈ 15 µg/mL)
